In ChEMBL document CHEMBL1144871, “Synthesis of substituted 6-anilinouracils and their inhibition of DNA polymerase IIIC and Gram-positive bacterial growth” (J Med Chem, 2003):
Converted amounts (≈) assume the structure as drawn.

Columns and labels:
Enterococcus faecium = experiment: Antibacterial activity against Enterococcus faecium was determined; format: functional, enterococcus fecium
In short: (§1)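 Broth microdilution MIC. Log-phase cultures grown in Luria broth; wells seeded from stocks at (3-7) × 10⁵ CFU/mL. DMSO stocks diluted 2-fold to five concentrations, 20 to 1.25 µg/mL, plus untreated control; 1% DMSO final in all wells. Duplicate assays, 37 °C for 16 to 24 h, growth read as OD600. MIC taken as lowest concentration preventing growth, averaged.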

Escherichia coli = experiment: Antibacterial activity against Escherichia coli was determined; format: functional; in short: as §1
Enterococcus faecalis [1] = experiment: Antibacterial activity against vancomycin-resistant strain of Enterococcus faecalis(VRE) was determined; format: functional
In short: (§2)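 MIC by broth microdilution. Log-phase cultures in Luria broth, seeded at (3-7) × 10⁵ CFU/mL stocks. Compound from DMSO stock, 2-fold serial dilutions giving five concentrations from 20 to 1.25 µg/mL, final 1% DMSO, with untreated and DMSO controls. Duplicate assays, 37 °C for 16 to 24 h, growth read as OD 600 nm. MIC is the averaged lowest concentration preventing growth.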

Staphylococcus aureus [2] = experiment: Antibacterial activity against methicillin-resistant strain of Staphylococcus aureus(MRSA B42876) was determined; format: functional; in short: as §2
Enterococcus faecalis [3] = experiment: Antibacterial activity against Enterococcus faecalis was determined; format: functional; in short: as §2
Staphylococcus aureus [4] = experiment: Antibacterial activity against Staphylococcus aureus(smith) was determined; format: functional
[5] = target: DNA polymerase III PolC-type (Bacillus subtilis (strain 168), UniProt P13267); experiment: Inhibitory activity against DNA polymerase IIIC from Bacillus subtilis was determined
In short: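 Homogeneous recombinant B. subtilis pol IIIC, 0.025-0.06 units, added to buffered Mg²⁺/DTT/glycerol mix with dATP, dCTP, dTTP, [³H]dTTP and activated calf thymus DNA, no dGTP ("truncated" assay). Compound serial dilutions in DMSO added before enzyme. 10 min at 30 °C, TCA-pyrophosphate stop, acid-precipitated DNA filtered and scintillation counted. Apparent Ki read directly; duplicates.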

Bacillus subtilis = experiment: Antibacterial activity against Bacillus subtilis was determined; format: functional
Staphylococcus aureus [6] = experiment: Antibacterial activity against Staphylococcus aureus was determined; format: functional

Sequence of DNA polymerase III PolC-type (P13267 whole entry, the tested form may be a part): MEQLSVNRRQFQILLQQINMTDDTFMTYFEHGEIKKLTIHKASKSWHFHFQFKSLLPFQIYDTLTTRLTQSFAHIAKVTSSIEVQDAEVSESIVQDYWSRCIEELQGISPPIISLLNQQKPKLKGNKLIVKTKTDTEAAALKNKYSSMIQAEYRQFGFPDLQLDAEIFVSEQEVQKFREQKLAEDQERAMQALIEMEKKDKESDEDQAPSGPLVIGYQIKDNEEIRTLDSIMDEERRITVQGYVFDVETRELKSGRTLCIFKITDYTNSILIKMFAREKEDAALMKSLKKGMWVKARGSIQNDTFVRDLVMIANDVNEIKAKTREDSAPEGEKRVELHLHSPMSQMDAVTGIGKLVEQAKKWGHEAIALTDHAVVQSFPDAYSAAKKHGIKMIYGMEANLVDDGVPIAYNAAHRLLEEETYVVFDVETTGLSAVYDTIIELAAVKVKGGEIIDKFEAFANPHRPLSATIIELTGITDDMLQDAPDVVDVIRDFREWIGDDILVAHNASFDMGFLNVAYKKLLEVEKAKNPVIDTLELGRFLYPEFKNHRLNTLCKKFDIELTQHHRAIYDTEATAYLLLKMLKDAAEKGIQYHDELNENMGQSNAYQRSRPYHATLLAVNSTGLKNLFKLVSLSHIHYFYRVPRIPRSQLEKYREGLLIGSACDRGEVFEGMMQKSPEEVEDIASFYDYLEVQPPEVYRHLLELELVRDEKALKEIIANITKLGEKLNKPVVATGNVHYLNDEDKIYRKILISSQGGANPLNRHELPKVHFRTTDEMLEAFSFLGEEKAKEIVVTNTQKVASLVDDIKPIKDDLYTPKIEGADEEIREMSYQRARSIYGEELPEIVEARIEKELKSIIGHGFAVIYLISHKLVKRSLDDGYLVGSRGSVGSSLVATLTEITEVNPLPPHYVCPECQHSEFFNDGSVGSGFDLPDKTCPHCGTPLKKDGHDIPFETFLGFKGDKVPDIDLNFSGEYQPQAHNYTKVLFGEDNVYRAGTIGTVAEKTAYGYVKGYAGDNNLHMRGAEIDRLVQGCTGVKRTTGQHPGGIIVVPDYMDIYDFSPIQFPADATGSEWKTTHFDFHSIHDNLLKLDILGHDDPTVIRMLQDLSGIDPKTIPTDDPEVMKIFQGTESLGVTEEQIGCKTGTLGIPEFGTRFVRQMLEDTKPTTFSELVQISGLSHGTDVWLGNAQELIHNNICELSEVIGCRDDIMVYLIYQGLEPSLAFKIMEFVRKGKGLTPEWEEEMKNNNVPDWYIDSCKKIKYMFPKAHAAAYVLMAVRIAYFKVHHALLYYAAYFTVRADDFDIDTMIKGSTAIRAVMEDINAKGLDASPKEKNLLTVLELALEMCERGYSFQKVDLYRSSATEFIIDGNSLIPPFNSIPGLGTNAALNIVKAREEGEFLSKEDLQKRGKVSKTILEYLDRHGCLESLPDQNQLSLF

Structure (SMILES)	MIC (Enterococcus faecium)	MIC (Escherichia coli)	MIC (Enterococcus faecalis [1])	MIC (Staphylococcus aureus [2])	MIC (Enterococcus faecalis [3])	MIC (Staphylococcus aureus [4])	Ki [5]	MIC (Bacillus subtilis)	MIC (Staphylococcus aureus [6])
CCc1cc(Nc2cc(=O)n(CCCCN3CCC(O)(c4ccc(Cl)c(C(F)(F)F)c4)CC3)c(=O)[nH]2)ccc1C	2.5 µg/mL (≈ 4.32 µM)	> 20 µg/mL	2.5 µg/mL (≈ 4.32 µM)	–	–	–	–	–	–
CCc1cc(Nc2cc(=O)n(CCCCN3CCN(C(=O)c4ccco4)CC3)c(=O)[nH]2)ccc1C	10 µg/mL (≈ 20.9 µM)	> 20 µg/mL	10 µg/mL (≈ 20.9 µM)	20 µg/mL (≈ 41.7 µM)	5 µg/mL (≈ 10.4 µM)	5 µg/mL (≈ 10.4 µM)	–	–	–
CCc1cc(Nc2cc(=O)n(CCCCO)c(=O)[nH]2)ccc1C	2.5 µg/mL (≈ 7.88 µM)	> 20 µg/mL	2.5 µg/mL (≈ 7.88 µM)	–	–	–	63 nM	–	–
COCCCCn1c(=O)cc(Nc2ccc(C)c(CSC#N)c2)[nH]c1=O	> 20 µg/mL	> 20 µg/mL	–	–	> 20 µg/mL	> 20 µg/mL	60 nM	> 20 µg/mL	> 20 µg/mL
COCCCCn1c(=O)cc(Nc2ccc(C)c(Br)c2)[nH]c1=O	5 µg/mL (≈ 13.1 µM)	> 20 µg/mL	2.5 µg/mL (≈ 6.54 µM)	5 µg/mL (≈ 13.1 µM)	5 µg/mL (≈ 13.1 µM)	2.5 µg/mL (≈ 6.54 µM)	129 nM	2.5 µg/mL (≈ 6.54 µM)	5 µg/mL (≈ 13.1 µM)
COCCCCn1c(=O)cc(Nc2ccc(C)c(CS)c2)[nH]c1=O	> 20 µg/mL	> 20 µg/mL	–	–	> 20 µg/mL	> 20 µg/mL	180 nM	> 20 µg/mL	> 20 µg/mL
CCc1cc(Nc2cc(=O)n(CCCCN3CCSCC3)c(=O)[nH]2)ccc1C	5 µg/mL (≈ 12.4 µM)	> 20 µg/mL	5 µg/mL (≈ 12.4 µM)	20 µg/mL (≈ 49.7 µM)	5 µg/mL (≈ 12.4 µM)	–	–	–	20 µg/mL (≈ 49.7 µM)
C=Cc1cc(Nc2cc(=O)n(CCCCOC)c(=O)[nH]2)ccc1C	5 µg/mL (≈ 15.2 µM)	> 20 µg/mL	10 µg/mL (≈ 30.4 µM)	10 µg/mL (≈ 30.4 µM)	10 µg/mL (≈ 30.4 µM)	5 µg/mL (≈ 15.2 µM)	560 nM	< 1.25 µg/mL	5 µg/mL (≈ 15.2 µM)
COCCCCn1c(=O)cc(Nc2ccc(C)c(CO)c2)[nH]c1=O	> 20 µg/mL	> 20 µg/mL	–	–	> 20 µg/mL	> 20 µg/mL	20000 nM	> 20 µg/mL	> 20 µg/mL
COCCCCn1c(=O)cc(Nc2ccc(C)c(C(C)=O)c2)[nH]c1=O	> 20 µg/mL	> 20 µg/mL	–	–	> 20 µg/mL	> 20 µg/mL	3260 nM	> 20 µg/mL	> 20 µg/mL
CCc1cc(Nc2cc(=O)n(CCCCN)c(=O)[nH]2)ccc1C.Cl	–	> 20 µg/mL	–	–	–	–	62 nM	–	–
COCCCCn1c(=O)cc(Nc2ccc(C)c(C(C)Cl)c2)[nH]c1=O (stereo unspecified)	> 20 µg/mL	> 20 µg/mL	–	–	> 20 µg/mL	> 20 µg/mL	6470 nM	> 20 µg/mL	> 20 µg/mL
CCc1cc(Nc2cc(=O)n(CCCCN3CCN(c4ccc(F)cc4)CC3)c(=O)[nH]2)ccc1C	5 µg/mL (≈ 10.4 µM)	> 20 µg/mL	5 µg/mL (≈ 10.4 µM)	20 µg/mL (≈ 41.7 µM)	10 µg/mL (≈ 20.9 µM)	–	–	–	10 µg/mL (≈ 20.9 µM)
CCc1cc(Nc2cc(=O)n(CCCCN3CCNCC3)c(=O)[nH]2)ccc1C.Cl.Cl	> 20 µg/mL	> 20 µg/mL	–	–	> 20 µg/mL	> 20 µg/mL	30 nM	20 µg/mL	> 20 µg/mL
CCOC(=O)CC1CN(CCCCn2c(=O)cc(Nc3ccc(C)c(CC)c3)[nH]c2=O)CCO1 (stereo unspecified)	10 µg/mL (≈ 21.2 µM)	> 20 µg/mL	–	20 µg/mL (≈ 42.3 µM)	> 20 µg/mL	20 µg/mL (≈ 42.3 µM)	26 nM	5 µg/mL (≈ 10.6 µM)	20 µg/mL (≈ 42.3 µM)
CCc1cc(Nc2cc(=O)n(CCCCN3CCOCC3)c(=O)[nH]2)ccc1C	–	> 20 µg/mL	–	–	–	–	–	–	–
COCCCCn1c(=O)cc(NCc2ccc(Cl)c(Cl)c2)[nH]c1=O	5 µg/mL (≈ 13.4 µM)	> 20 µg/mL	5 µg/mL (≈ 13.4 µM)	20 µg/mL (≈ 53.7 µM)	5 µg/mL (≈ 13.4 µM)	5 µg/mL (≈ 13.4 µM)	80 nM	3.75 µg/mL (≈ 10.1 µM)	10 µg/mL (≈ 26.9 µM)
CCc1cc(Nc2cc(=O)n(CCCCN3CCC(O)(c4ccc(Cl)cc4)CC3)c(=O)[nH]2)ccc1C	5 µg/mL (≈ 9.78 µM)	> 20 µg/mL	10 µg/mL (≈ 19.6 µM)	5 µg/mL (≈ 9.78 µM)	5 µg/mL (≈ 9.78 µM)	5 µg/mL (≈ 9.78 µM)	–	–	–
CCc1cc(Nc2cc(=O)n(CCCCN3CCN(c4ncccn4)CC3)c(=O)[nH]2)ccc1C	5 µg/mL (≈ 10.8 µM)	> 20 µg/mL	5 µg/mL (≈ 10.8 µM)	10 µg/mL (≈ 21.6 µM)	5 µg/mL (≈ 10.8 µM)	10 µg/mL (≈ 21.6 µM)	–	–	–
COCCCCn1c(=O)cc(Nc2ccc(C)c(Cl)c2)[nH]c1=O	5 µg/mL (≈ 14.8 µM)	> 20 µg/mL	5 µg/mL (≈ 14.8 µM)	> 20 µg/mL	5 µg/mL (≈ 14.8 µM)	5 µg/mL (≈ 14.8 µM)	42 nM	< 1.25 µg/mL	10 µg/mL (≈ 29.6 µM)
COCCCCn1c(=O)cc(Nc2ccc(C)c(CCl)c2)[nH]c1=O	> 20 µg/mL	> 20 µg/mL	–	20 µg/mL (≈ 56.8 µM)	> 20 µg/mL	20 µg/mL (≈ 56.8 µM)	40 nM	5 µg/mL (≈ 14.2 µM)	20 µg/mL (≈ 56.8 µM)
CCc1cc(Nc2cc(=O)n(CCCCOC)c(=O)[nH]2)ccc1C	–	> 20 µg/mL	2.5 µg/mL (≈ 7.54 µM)	–	–	–	88 nM	–	–
COCCCCn1c(=O)cc(Nc2ccc(C)c(C(C)O)c2)[nH]c1=O (stereo unspecified)	> 20 µg/mL	> 20 µg/mL	–	–	> 20 µg/mL	> 20 µg/mL	2100 nM	> 20 µg/mL	> 20 µg/mL
COCCCCn1c(=O)cc(Nc2ccc(C)c(CC#N)c2)[nH]c1=O	20 µg/mL (≈ 58.4 µM)	> 20 µg/mL	–	–	> 20 µg/mL	20 µg/mL (≈ 58.4 µM)	1020 nM	20 µg/mL (≈ 58.4 µM)	> 20 µg/mL
CCOC1CN(CCCCn2c(=O)cc(Nc3ccc(C)c(CC)c3)[nH]c2=O)CCO1 (stereo unspecified)	20 µg/mL (≈ 46.5 µM)	> 20 µg/mL	10 µg/mL (≈ 23.2 µM)	20 µg/mL (≈ 46.5 µM)	10 µg/mL (≈ 23.2 µM)	20 µg/mL (≈ 46.5 µM)	43 nM	2.5 µg/mL (≈ 5.81 µM)	10 µg/mL (≈ 23.2 µM)
CCc1cc(Nc2cc(=O)n(CCCCI)c(=O)[nH]2)ccc1C	> 20 µg/mL	> 20 µg/mL	–	–	> 20 µg/mL	> 20 µg/mL	140 nM	> 20 µg/mL	> 20 µg/mL
O=C(O)c1cn(C2CC2)c2cc(N3CCNCC3)c(F)cc2c1=O [CIPROFLOXACIN]	–	0.313 µg/mL (≈ 0.945 µM)	20 µg/mL (≈ 60.4 µM)	–	–	–	–	–	–
CN[C@H](CC(C)C)C(=O)N[C@H]1C(=O)N[C@@H](CC(N)=O)C(=O)N[C@H]2C(=O)N[C@H]3C(=O)N[C@H](C(=O)N[C@H](C(=O)O)c4cc(O)cc(O)c4-c4cc3ccc4O)[C@H](O)c3ccc(c(Cl)c3)Oc3cc2cc(c3O[C@@H]2O[C@H](CO)[C@@H](O)[C@H](O)[C@H]2O[C@H]2C[C@](C)(N)[C@H](O)[C@H](C)O2)Oc2ccc(cc2Cl)[C@H]1O [VANCOMYCIN]	–	> 20 µg/mL	> 20 µg/mL	–	–	–	–	–	–
